From paper PMC3064745 (Immunity, 2011)
Read-outs that look alike come from different tables or passages of the source.

Key:
NKT cells [1] = format: cell-based, mouse; conditions: 3 d culture
In short: (§1)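 Jα18−/− mouse splenocytes were pulsed overnight with glycolipid plus IL-2 (100 U/ml), then spun through FCS and resuspended to remove excess lipid. Thymocytes were NKT-enriched by complement depletion of anti-HSA/anti-CD8-labelled cells, cleared of dead cells by gradient, and labelled with CFSE […] for 10 min at 37C. Cells were co-cultured at 2:1 splenocytes:thymocytes for 72h.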

NKT cells [2] = assay: Cytokines in culture supernatant, cytometric bead array; format: cell-based, mouse; conditions: 100 ng/ml, 8h stimulation
NKT cells [3] = assay: IFN-γ production by NKT cells, intracellular cytokine staining; format: cell-based, mouse; conditions: 100 ng/ml, 8h stimulation, ICS
In short: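 NKT-enriched thymocytes were cultured for 8h with Jα18−/− splenocytes pulsed with 100 ng/ml glycolipid, with GolgiStop for the last 4h. Cells were surface stained, fixed, permeabilised and stained with anti-IFN-γ. Readout was percent IFN-γ⁺ among α-GalCer-CD1d tetramer⁺ cells. Data representative of 4 experiments.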

Vβ7+ NKT cells = assay: Vβ usage of NKT cells after 3 days of in vitro proliferation; format: cell-based, mouse; conditions: Vβ usage by cell division peak
In short: as §1

mouse Vβ8.2 NKT TCR = mouse Vβ8.2 NKT TCR (Mus musculus, UniProt P11609+Z9CWY5XBV8); assay: Surface plasmon resonance of NKT TCR binding to CD1d-AGL complexes
In short: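 SPR used soluble mouse NKT TCR (Vα14-Jα18; Vβ8.2) injected over streptavidin-immobilised mouse CD1d loaded with glycolipid, with a reference cell of unloaded CD1d. KD was derived from equilibrium responses. Kinetic rate constants were also fitted, with t1/2 determined from the interactions.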

[4] = Serum cytokines after in vivo treatment; conditions: 20h after in vivo treatment, compared to C20:2 and OCH
NKT cells [5] = conditions: ICS at 2 and 6 hours after in vivo challenge, compared to α-GalCer; ref Sullivan et al 2010; cited from earlier work

Chain of mouse Vβ8.2 NKT TCR (P11609 whole entry, looked up, other chains not shown): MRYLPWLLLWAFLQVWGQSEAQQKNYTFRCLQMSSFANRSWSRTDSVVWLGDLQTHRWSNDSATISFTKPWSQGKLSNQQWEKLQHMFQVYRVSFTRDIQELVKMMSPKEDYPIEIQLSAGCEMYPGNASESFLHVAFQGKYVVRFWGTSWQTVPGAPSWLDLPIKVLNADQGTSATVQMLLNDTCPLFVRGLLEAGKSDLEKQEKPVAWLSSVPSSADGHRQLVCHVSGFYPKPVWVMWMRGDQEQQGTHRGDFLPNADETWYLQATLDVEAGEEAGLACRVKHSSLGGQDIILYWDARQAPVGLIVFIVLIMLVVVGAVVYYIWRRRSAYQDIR

Row | Compound | NKT cell proliferation (NKT cells [1]; 1 ng/ml glycolipid) | NKT cell proliferation (NKT cells [1]; 100 ng/ml glycolipid) | Th2 bias of cytokine production (NKT cells [2]) | IFN-γ producing NKT cells (NKT cells [3]) | bias toward Vβ7 proliferation (Vβ7+ NKT cells) | other results
1 | CCCCC/C=C\C/C=C\CCCCCCCCCC(=O)N[C@@H](CO[C@H]1O[C@H](CO)[C@H](O)[C@H](O)[C@H]1O)[C@H](O)[C@H](O)CCCCCCCCCCCCCC [C20:2] | barely induced NKT cell proliferation | able to induce proliferation | not apparent | highest percentages of IFN-γ producing NKT cells | – | –
2 | CCCCCCCCCCCCCCCCCCCCCCCCCC(=O)N[C@@H](CO[C@H]1O[C@H](CO)C[C@H](O)[C@H]1O)[C@H](O)[C@H](O)CCCCCCCCCCCCCC [4′-deoxy-α-GalCer] | – | – | – | less potent inducers of IFN-γ production | showed a Vβ7 bias | –
3 | CCCCCCCCCCCCCCCCCCCCCCCCCC(=O)N[C@@H](CO[C@H]1O[C@H](CO)C[C@H](O)[C@H]1O)[C@H](O)CCCCCCCCCCCCCCC [4′,4″-deoxy-α-GalCer] | – | – | – | less potent inducers of IFN-γ production | showed a Vβ7 bias | –
4 | CCCCC/C=C\C/C=C\CCCCCCCCCC(=O)N[C@@H](CO[C@H]1O[C@H](CO)[C@@H](O)[C@H](O)[C@H]1O)[C@H](O)[C@H](O)CCCCCCCCCCCCCC [α-GlcCer (C20:2)] | barely induced NKT cell proliferation | able to induce proliferation | – | least IFN-γ production of all | showed a Vβ7 bias | bias toward Vβ7 proliferation (Vβ7+ NKT cells; listed as α-GlcCer): progressively enriched with each division cycle
5 | CCCCCCCCCCCCCCCCCCCCCCCCCC(=O)N[C@@H](CO[C@H]1O[C@H](CO)[C@H](O)[C@H](O)[C@H]1O)[C@H](O)[C@H](O)CCCCCCCCCCCCCC [α-GalCer, α-galactosylceramide] | – | – | – | highest percentages of IFN-γ producing NKT cells | – | Kd (mouse Vβ8.2 NKT TCR): ~59 nM; t1/2 life of the interaction (mouse Vβ8.2 NKT TCR; NKT TCR-CD1d-glycolipid interaction): approximately 20 s; serum IFN-γ response [4]: more sustained IFN-γ response at 20h
6 | CCCCCCCCCCCCCCCCCCCCCCCC(=O)N[C@@H](COC1OC(CO)C(O)C(O)C1O)[C@H](O)[C@H](O)CCCCC (stereo partly shown) [OCH, reference compound] | consistently weaker in comparison to the non-truncated AGLs | – | not apparent | highest percentages of IFN-γ producing NKT cells | loss of Vβ7^+ NKT cells with each progressive division cycle | t1/2 life of the interaction, comparison in words (mouse Vβ8.2 NKT TCR): markedly longer half life when compared to that of the 3′,4″-deoxy AGL; affinity relative to the NKT TCR-CD1d-α-GalCer interaction (mouse Vβ8.2 NKT TCR; compared with the α-GalCer positive control): approximately 20%; effect on kinetic rate constants (ka, kd) (mouse Vβ8.2 NKT TCR; compared with α-GalCer, in words): impacted negatively on the association constant; Th2 bias of NKT cell cytokine production (NKT cells [5]): fails to reveal a Th2 bias
